Measured values from ChEMBL document CHEMBL1155897, “Structure-antitussive activity relationships of naltrindole derivatives. Identification of novel and potent antitussive agents” (J Med Chem, 2008).
Calls of active or inactive are those of the source. No cut-off for these calls is given here.

Assays:
Rattus norvegicus [1] = assay: Antitussive activity in ip dosed Sprague-Dawley rat assessed as reduction in number of capsaicin-induced coughs; type: functional
Rattus norvegicus [2] = assay: Effect on Sprague-Dawley rat capsaicin-induced cough nodel assessed as increase in number of coughs at 10 mg/kg, sc; type: functional, organism-based; parameters: dose 10 mg/kg
Mu-type opioid receptor [3] = target: T1, Mu-type opioid receptor (Mus musculus, UniProt P42866); assay: Antagonist activity at mu opioid receptor in electrically-induced ddY mouse vas deferens assessed as effect on morphine-induced inhibition of electrically-stimulated contraction at 30 uM; type: functional, tissue-based; conditions: read-out: pA2 (converted)
T1 sequence (P42866 whole entry): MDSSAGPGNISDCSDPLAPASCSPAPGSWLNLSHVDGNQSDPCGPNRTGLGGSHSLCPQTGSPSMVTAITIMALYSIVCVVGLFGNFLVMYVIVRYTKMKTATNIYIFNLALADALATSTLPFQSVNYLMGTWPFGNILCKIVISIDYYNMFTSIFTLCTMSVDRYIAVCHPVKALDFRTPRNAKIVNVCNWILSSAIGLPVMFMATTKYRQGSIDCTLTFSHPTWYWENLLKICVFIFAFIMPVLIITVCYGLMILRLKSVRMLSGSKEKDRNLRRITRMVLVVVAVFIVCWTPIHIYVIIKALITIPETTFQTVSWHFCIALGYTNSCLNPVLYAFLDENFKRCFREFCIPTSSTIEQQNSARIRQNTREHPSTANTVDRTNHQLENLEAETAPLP
In short: (§1)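 Vas deferens from male ddy mice was mounted in a Magnus tube at 37 °C in Krebs-Henseleit gassed with 95% O2/5% CO2 and electrically stimulated. Antagonist was added 20 min before cumulative agonist: DPDPE (δ), U-50,488H (κ) or morphine (µ). Dose ratio is the agonist IC50 with versus without antagonist, as mean of N=4. pA2 = −log([B]/(dose ratio − 1)).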

[4] = target: T2, Kappa-type opioid receptor (Mus musculus, UniProt P33534); assay: Antagonist activity at kappa opioid receptor in electrically-induced ddY mouse vas deferens assessed as effect on U50,488H-induced inhibition of electrically-stimulated contraction at 30 uM; type: functional, tissue-based; conditions: read-out: pA2 (converted); in short: as §1
T2 sequence (P33534 whole entry): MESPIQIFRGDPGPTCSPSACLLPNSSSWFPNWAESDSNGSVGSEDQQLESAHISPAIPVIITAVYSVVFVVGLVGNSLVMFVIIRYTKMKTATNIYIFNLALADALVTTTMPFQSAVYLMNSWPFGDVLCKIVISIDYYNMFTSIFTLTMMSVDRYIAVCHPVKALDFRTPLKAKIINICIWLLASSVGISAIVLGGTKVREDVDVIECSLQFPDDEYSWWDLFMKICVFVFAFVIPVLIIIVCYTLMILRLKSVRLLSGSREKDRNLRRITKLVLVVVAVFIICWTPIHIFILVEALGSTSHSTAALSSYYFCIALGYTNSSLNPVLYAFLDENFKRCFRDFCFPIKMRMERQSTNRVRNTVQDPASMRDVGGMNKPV

[5] = Displacement of [3H]NTI from delta opioid receptor in Hartley guinea pig brain membrane; type: cell membranes, Cavia porcellus
In short: (§2)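 Brains from 4-week male Hartley guinea pigs were split into forebrain (µ, δ) and cerebellum (κ). Membranes were homogenised in 50 mM Tris-HCl pH 7.4 and held 1 h at 4 °C to remove endogenous ligands.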

Mu-type opioid receptor [6] = target: T3, Mu-type opioid receptor (Cavia porcellus, UniProt P97266); assay: Displacement of [3H]DAMGO from mu opioid receptor in Hartley guinea pig brain membrane; type: cell membranes; in short: as §2
T3 sequence (P97266 whole entry): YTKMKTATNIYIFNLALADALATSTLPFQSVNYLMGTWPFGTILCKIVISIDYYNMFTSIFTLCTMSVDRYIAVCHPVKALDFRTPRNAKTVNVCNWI

[7] = target: T4, Kappa-type opioid receptor (Cavia porcellus, UniProt P41144); assay: Displacement of […] from kappa opioid receptor in Hartley guinea pig brain membrane; type: cell membranes
T4 sequence (P41144 whole entry): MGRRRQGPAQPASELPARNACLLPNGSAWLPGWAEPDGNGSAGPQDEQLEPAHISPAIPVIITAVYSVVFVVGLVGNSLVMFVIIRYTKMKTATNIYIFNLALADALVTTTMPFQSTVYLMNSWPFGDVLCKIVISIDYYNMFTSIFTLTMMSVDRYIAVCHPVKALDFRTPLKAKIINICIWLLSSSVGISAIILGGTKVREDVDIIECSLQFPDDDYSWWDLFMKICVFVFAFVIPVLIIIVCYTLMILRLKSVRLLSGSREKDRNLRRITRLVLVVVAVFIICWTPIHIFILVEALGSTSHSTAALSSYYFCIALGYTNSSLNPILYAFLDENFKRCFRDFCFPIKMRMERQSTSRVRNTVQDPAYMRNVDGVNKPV

Cavia porcellus [8] = species: Cavia porcellus; assay: Selectivity for delta opioid receptor over mu opioid receptor in Hartley guinea pig brain membrane; type: cell membranes
Cavia porcellus [9] = species: Cavia porcellus; assay: Selectivity for delta opioid receptor over kappa opioid receptor in Hartley guinea pig brain membrane; type: cell membranes
[10] = target: Delta-type opioid receptor (Homo sapiens) (UniProt P41143); assay: Agonist activity at human delta opioid receptor expressed in CHO cells assessed as stimulation of [35S]GTPgammaS binding at 1 uM relative to DPDPE; type: functional, cell-based
Chain of Delta-type opioid receptor (Homo sapiens) (P41143 whole entry): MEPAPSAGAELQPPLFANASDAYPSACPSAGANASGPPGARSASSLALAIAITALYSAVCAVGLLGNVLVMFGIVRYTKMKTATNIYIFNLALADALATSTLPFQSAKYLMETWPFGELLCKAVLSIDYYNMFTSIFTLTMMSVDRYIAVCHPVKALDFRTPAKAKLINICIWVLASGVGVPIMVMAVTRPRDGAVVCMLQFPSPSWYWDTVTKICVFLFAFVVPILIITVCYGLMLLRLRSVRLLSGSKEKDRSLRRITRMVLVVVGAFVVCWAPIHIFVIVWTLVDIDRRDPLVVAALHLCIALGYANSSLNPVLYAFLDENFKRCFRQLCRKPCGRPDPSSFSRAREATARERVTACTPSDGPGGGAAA
In short: (§3)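 Compound was preincubated 20 min at 30 °C, then 60 min with SPA beads. 0.3 nM [35S]GTPγS was added for 30 min.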

[11] = target: Mu-type opioid receptor (Homo sapiens) (UniProt P35372); assay: Agonist activity at human mu opioid receptor expressed in CHO cells assessed as stimulation of [35S]GTPgammaS binding at 1 uM relative to DAMGO; type: functional, cell-based; in short: as §3
Chain of Mu-type opioid receptor (Homo sapiens) (P35372 whole entry): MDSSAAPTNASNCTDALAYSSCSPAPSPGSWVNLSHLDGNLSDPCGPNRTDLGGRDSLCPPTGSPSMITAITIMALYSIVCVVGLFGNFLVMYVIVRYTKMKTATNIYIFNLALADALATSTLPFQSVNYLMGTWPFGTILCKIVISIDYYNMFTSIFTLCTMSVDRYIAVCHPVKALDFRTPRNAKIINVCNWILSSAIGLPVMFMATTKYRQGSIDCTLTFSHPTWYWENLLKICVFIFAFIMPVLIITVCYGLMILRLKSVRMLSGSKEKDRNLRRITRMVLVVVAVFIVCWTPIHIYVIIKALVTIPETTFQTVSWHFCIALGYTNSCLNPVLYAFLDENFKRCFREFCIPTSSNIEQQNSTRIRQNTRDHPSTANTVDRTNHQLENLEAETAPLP

[12] = target: Kappa-type opioid receptor (Homo sapiens) (UniProt P41145); assay: Agonist activity at human kappa opioid receptor expressed in HEK293 cells assessed as stimulation of [35S]GTPgammaS binding at 1 uM relative to U69,593; type: functional, cell-based; in short: as §3
Chain of Kappa-type opioid receptor (Homo sapiens) (P41145 whole entry): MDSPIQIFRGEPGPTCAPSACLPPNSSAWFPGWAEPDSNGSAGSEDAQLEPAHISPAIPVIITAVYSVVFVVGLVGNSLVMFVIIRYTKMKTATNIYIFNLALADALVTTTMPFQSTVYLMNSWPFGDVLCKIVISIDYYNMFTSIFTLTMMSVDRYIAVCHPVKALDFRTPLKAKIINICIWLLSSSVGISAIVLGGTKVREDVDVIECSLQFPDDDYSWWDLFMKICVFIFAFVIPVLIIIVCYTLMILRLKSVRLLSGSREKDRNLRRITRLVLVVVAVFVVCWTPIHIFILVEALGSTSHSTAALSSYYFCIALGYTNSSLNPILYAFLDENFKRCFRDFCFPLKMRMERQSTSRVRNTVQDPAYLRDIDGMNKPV

Rattus norvegicus [13] = assay: Antitussive activity in po dosed Sprague-Dawley rat assessed as reduction in number of capsaicin-induced coughs; type: functional
[14] = Binding affinity to guinea pig delta opioid receptor; parameters: species or system Cavia porcellus; in short: as §2
Mu-type opioid receptor [15] = target: T3, Mu-type opioid receptor; assay: Binding affinity to guinea pig mu opioid receptor; in short: as §2
[16] = target: T5, Delta-type opioid receptor (Mus musculus, UniProt P32300); assay: Antagonist activity at delta opioid receptor in electrically-induced ddY mouse vas deferens assessed as effect on DPDPE-induced inhibition of electrically-stimulated contraction at 100 uM; type: functional, tissue-based; conditions: read-out: pA2 (converted); in short: as §1
T5 sequence (P32300 whole entry): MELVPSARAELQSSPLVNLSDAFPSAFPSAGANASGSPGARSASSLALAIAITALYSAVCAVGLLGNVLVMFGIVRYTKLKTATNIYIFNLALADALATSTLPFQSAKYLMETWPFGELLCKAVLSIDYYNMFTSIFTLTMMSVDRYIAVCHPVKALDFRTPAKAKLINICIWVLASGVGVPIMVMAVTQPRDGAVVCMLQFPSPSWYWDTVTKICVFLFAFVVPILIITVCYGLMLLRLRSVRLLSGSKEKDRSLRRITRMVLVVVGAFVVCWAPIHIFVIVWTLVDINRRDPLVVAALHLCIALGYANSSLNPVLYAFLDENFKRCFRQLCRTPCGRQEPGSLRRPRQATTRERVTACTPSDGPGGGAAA

[17] = target: T2, Kappa-type opioid receptor; assay: Antagonist activity at kappa opioid receptor in electrically-induced ddY mouse vas deferens assessed as effect on U50,488H-induced inhibition of electrically-stimulated contraction at 100 uM; type: functional, tissue-based; conditions: read-out: pA2 (converted); in short: as §1
[18] = target: T4, Kappa-type opioid receptor; assay: Binding affinity to guinea pig kappa opioid receptor; in short: as §2
Mu-type opioid receptor [19] = target: T1, Mu-type opioid receptor; assay: Antagonist activity at mu opioid receptor in electrically-induced ddY mouse vas deferens assessed as effect on […]-induced inhibition of electrically-stimulated contraction at 10 uM; type: functional, tissue-based; conditions: read-out: pA2 (converted)
[20] = target: T2, Kappa-type opioid receptor; assay: Antagonist activity at kappa opioid receptor in electrically-induced ddY mouse vas deferens assessed as effect on U50,488H-induced inhibition of electrically-stimulated contraction at 10 uM; type: functional, tissue-based; conditions: read-out: pA2 (converted); in short: as §1
[21] = target: T5, Delta-type opioid receptor; assay: Antagonist activity at delta opioid receptor in electrically-induced ddY mouse vas deferens assessed as effect on DPDPE-induced inhibition of electrically-stimulated contraction at 30 uM; type: functional, tissue-based; conditions: read-out: pA2 (converted); in short: as §1
[22] = target: T5, Delta-type opioid receptor; assay: Antagonist activity at delta opioid receptor in electrically-induced ddY mouse vas deferens assessed as effect on DPDPE-induced inhibition of electrically-stimulated contraction at 10 uM; type: functional, tissue-based; conditions: read-out: pA2 (converted); in short: as §1

COc1ccc2c3c1O[C@H]1c4c(c5cccc(C)c5n4C)C[C@@]4(O)[C@@H](C2)N(CC2CC2)CC[C@]314
ED50 (Rattus norvegicus [1]): 0.00635 mg/kg

Cn1c2c(c3ccccc31)C[C@@]1(O)[C@H]3Cc4ccc(O)c5c4[C@@]1(CCN3CC1CC1)[C@H]2O5
ED50 (Rattus norvegicus [1]): 0.204 mg/kg

CN1CC[C@]2(c3cccc(O)c3)Cc3nc4ccccc4cc3C[C@H]2C1 (relative stereo)
Activity (Rattus norvegicus [2]): Active

Oc1ccc2c3c1O[C@H]1c4c(c5cccc6c5n4CC6)C[C@@]4(O)[C@@H](C2)N(CC2CC2)CC[C@]314
Kb (Mu-type opioid receptor [3]): 15.8 nM
Kb [4]: 7.94 nM
Ki [5]: 0.295 nM
Ki (Mu-type opioid receptor [6]): 23.2 nM
Ki [7]: 7.99 nM
Selectivity ratio (Cavia porcellus [8]): 79
Selectivity ratio (Cavia porcellus [9]): 27
Activity [10]: 26%
Activity [11]: 0%
Activity [12]: 3%

Oc1ccc2c3c1O[C@H]1c4[nH]c5ccccc5c4C[C@@]4(O)[C@@H](C2)N(CC2CC2)CC[C@]314 [NALTRINDOLE]
ED50 (Rattus norvegicus [13]): 1.83 mg/kg
Ki [5]: 0.135 nM
Ki (Mu-type opioid receptor [6]): 12.7 nM
Ki [7]: 7.44 nM
Selectivity ratio (Cavia porcellus [8]): 94
Selectivity ratio (Cavia porcellus [9]): 55
Activity [10]: -3%
Activity [11]: 5%
Activity [12]: 12%
Ki [14]: 0.217 nM
Ki (Mu-type opioid receptor [15]): 27 nM

Oc1ccc2c3c1O[C@H]1c4[nH]c5c6c(ccc5c4C[C@@]4(O)[C@@H](C2)N(CC2CC2)CC[C@]314)CCCC6
Kb [16]: 23.4 nM
Kb [17]: 1660 nM
Ki [5]: 6.32 nM
Ki (Mu-type opioid receptor [6]): 200 nM
Ki [7]: 52 nM
Selectivity ratio (Cavia porcellus [8]): 32
Selectivity ratio (Cavia porcellus [9]): 8.2
Activity [10]: 19%
Activity [11]: -1%
Activity [12]: 33%

COc1ccc2c3c1O[C@H]1c4[nH]c5ccccc5c4C[C@@]4(O)[C@@H](C2)N(CC2CC2)CC[C@]314
Ki [14]: 6.57 nM
Ki (Mu-type opioid receptor [15]): 2510 nM
Ki [18]: 3.91 µM

Oc1ccc2c3c1O[C@H]1c4c(c5cccc6c5n4CCCC6)C[C@@]4(O)[C@@H](C2)N(CC2CC2)CC[C@]314
ED50 (Rattus norvegicus [1]): 0.0123 mg/kg
Kb (Mu-type opioid receptor [19]): 18.2 nM
Kb [20]: 51.3 nM
Ki [5]: 2.26 nM
Ki (Mu-type opioid receptor [6]): 113 nM
Ki [7]: 40 nM
Selectivity ratio (Cavia porcellus [8]): 50
Selectivity ratio (Cavia porcellus [9]): 18
Activity [10]: 20%
Activity [11]: -1%
Activity [12]: 32%

COc1ccc2c3c1O[C@H]1c4c(c5cccc6c5n4CCC6)C[C@@]4(O)[C@@H](C2)N(CC2CC2)CC[C@]314.CS(=O)(=O)O
ED50 (Rattus norvegicus [13]): 0.0064 mg/kg
Kb [17]: 67.6 nM
Ki [5]: 79 nM
Ki (Mu-type opioid receptor [6]): > 3670 nM
Ki [7]: 3290 nM
Selectivity ratio (Cavia porcellus [8]): > 46
Selectivity ratio (Cavia porcellus [9]): 42
Activity [10]: 47%
Activity [11]: -1%
Activity [12]: 8%

CCn1c2c(c3cccc(C)c31)C[C@@]1(O)[C@H]3Cc4ccc(OC)c5c4[C@@]1(CCN3CC1CC1)[C@H]2O5
ED50 (Rattus norvegicus [1]): 0.00179 mg/kg
Ki [5]: 218 nM
Ki (Mu-type opioid receptor [6]): > 3670 nM
Ki [7]: 4650 nM
Selectivity ratio (Cavia porcellus [8]): > 17
Selectivity ratio (Cavia porcellus [9]): 21
Activity [10]: 47%
Activity [11]: 1%
Activity [12]: 21%

CCCn1c2c(c3ccccc31)C[C@@]1(O)[C@H]3Cc4ccc(OC)c5c4[C@@]1(CCN3CC1CC1)[C@H]2O5
ED50 (Rattus norvegicus [1]): 0.0148 mg/kg

Oc1ccc2c3c1O[C@H]1c4c(c5cccc6c5n4CCC6)C[C@@]4(O)[C@@H](C2)N(CC2CC2)CC[C@]314
Kb [21]: 0.794 nM
Kb (Mu-type opioid receptor [3]): 12.6 nM
Kb [4]: 27.5 nM
Ki [5]: 0.673 nM
Ki (Mu-type opioid receptor [6]): 60.6 nM
Ki [7]: 15.1 nM
Selectivity ratio (Cavia porcellus [8]): 90
Selectivity ratio (Cavia porcellus [9]): 22
Activity [10]: -2%
Activity [11]: 1%
Activity [12]: 26%

COc1ccc2c3c1O[C@H]1c4c(c5cccc6c5n4CCCC6)C[C@@]4(O)[C@@H](C2)N(CC2CC2)CC[C@]314
Kb [22]: 295 nM
Kb [20]: 17 nM
Ki [5]: 274 nM
Ki (Mu-type opioid receptor [6]): > 3670 nM
Ki [7]: 3340 nM
Selectivity ratio (Cavia porcellus [8]): > 13
Selectivity ratio (Cavia porcellus [9]): 12
Activity [10]: 45%
Activity [11]: -1%
Activity [12]: 11%
